The text below walks through data of ChEMBL document CHEMBL3774321, “Systematic diversification of benzylidene heterocycles yields novel inhibitor scaffolds selective for Dyrk1A, Clk1 and CK2” (Eur J Med Chem, 2016).

Calls of active or inactive are those of the source. The rule behind the calls is not given here.

As a reminder, the inhibition is the drop in the measured response relative to a control, in per cent. A word on the IC50: it is the concentration at which inhibition is half-maximal. Higher therefore signals weaker potency in that assay.

Series [1] concerns the target Mitogen-activated protein kinase kinase kinase 9 (Homo sapiens) (UniProt P80192). Put plainly: Inhibition of recombinant human GST-tagged MAP3K9 expressed in baculovirus expression system at 1 uM by lantha screen kinase binding assay relative to control. Summed up: (§1)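 Binding-displacement format: the compound competes with an Alexa Fluor-conjugated tracer for binding to the kinase ATP site, rather than a peptide phosphorylation read-out.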

In series [2] the target is Casein kinase I isoform delta (Homo sapiens) (UniProt P48730). Put plainly: Inhibition of full length recombinant human GST-tagged CSNK1D expressed in baculovirus expression system at 1 uM by lantha screen kinase binding assay relative to control.
Series [3] concerns the target Casein kinase I isoform epsilon (Homo sapiens) (UniProt P49674). Put plainly: Inhibition of full length recombinant human His-tagged CSNK1E expressed in baculovirus expression system at 1 uM by lantha screen kinase binding assay relative to control.
Series [4] concerns the target Casein kinase I isoform gamma-2 (Homo sapiens) (UniProt P78368). As to the kind of experiment: Inhibition of full length recombinant human His-tagged CSNK1G2 expressed in baculovirus expression system at 1 uM by lantha screen kinase binding assay relative to control.
For series [5], the target named is Dual specificity tyrosine-phosphorylation-regulated kinase 4 (Homo sapiens) (UniProt Q9NR20). As to the kind of experiment: Inhibition of full length recombinant human GST-tagged DYRK4 expressed in baculovirus expression system at 1 uM by lantha screen kinase binding assay relative to control.
Series [6] concerns the target Dual specificity protein kinase CLK2 (Homo sapiens) (UniProt P49760). Put plainly: Inhibition of recombinant human GST-tagged CLK2 expressed in baculovirus expression system at 1 uM by lantha screen kinase binding assay relative to control. The method, boiled down: as §1
The target of series [7] is Myosin light chain kinase, smooth muscle (Homo sapiens) (UniProt Q15746). As to the kind of experiment: Inhibition of recombinant human GST-tagged MYLK expressed in baculovirus expression system at 1 uM by lantha screen kinase binding assay relative to control. The method, boiled down: as §1
The target of series [8] is Tyrosine-protein kinase ABL1 (Homo sapiens) (UniProt P00519). Put plainly: Inhibition of recombinant human His-tagged ABL1 expressed in baculovirus expression system at 1 uM by lantha screen kinase binding assay relative to control. Summed up:
as §1

The target of series [9] is Serine/threonine-protein kinase pim-2 (Homo sapiens) (UniProt Q9P1W9). As to the kind of experiment: Inhibition of full length recombinant human GST-tagged PIM2 expressed in baculovirus expression system at 1 uM by lantha screen kinase binding assay relative to control.
The target in series [10] is Serine/threonine-protein kinase 17A (Homo sapiens, UniProt Q9UEE5). As to the kind of experiment: Inhibition of STK17A (unknown origin).
Series [11] concerns the target Receptor-interacting serine/threonine-protein kinase 2 (Homo sapiens) (UniProt O43353). As to the kind of experiment: Inhibition of recombinant human His-tagged RIPK2 expressed in baculovirus expression system at 1 uM by lantha screen kinase binding assay relative to control. The method, boiled down: as §1
Series [12] concerns the target Mitogen-activated protein kinase 8 (Homo sapiens) (UniProt P45983). As to the kind of experiment: Inhibition of full length recombinant human His-tagged MAPK8 expressed in baculovirus expression system at 1 uM by lantha screen kinase binding assay relative to control. The method, boiled down: as §1
Series [13] deals with BDNF/NT-3 growth factors receptor (Homo sapiens) (UniProt Q16620). As to the kind of experiment: Inhibition of recombinant human His-tagged NTRK2 expressed in baculovirus expression system at 1 uM by lantha screen kinase binding assay relative to control. Summed up:
as §1

For series [14], the target named is Epidermal growth factor receptor (Homo sapiens, UniProt P00533). As to the kind of experiment: Inhibition of recombinant human GST-tagged EGFR expressed in baculovirus expression system at 1 uM by lantha screen kinase binding assay relative to control. The method, boiled down: as §1
Series [15] deals with HEK293. Put plainly: Cytotoxicity against HEK293 cells up to 20 uM. Type of series: cell-based. Particulars: human.
The target of series [16] is Dual specificity protein kinase CLK3 (Homo sapiens, UniProt P49761). As to the kind of experiment: Inhibition of recombinant human GST-tagged CLK3 expressed in baculovirus expression system at 5 uM by lantha screen kinase binding assay relative to control. The method, boiled down:
as §1

Series [17] deals with BDNF/NT-3 growth factors receptor (Homo sapiens) (UniProt Q16620). As to the kind of experiment: Inhibition of recombinant human His-tagged NTRK2 expressed in baculovirus expression system at 5 uM by lantha screen kinase binding assay relative to control. The method, boiled down:
as §1

For series [18], the target named is Cyclin-dependent kinase 5/CDK5 activator 1 (Homo sapiens) (UniProt Q00535+Q15078). Put plainly: Inhibition of full length recombinant human GST-tagged, His-tagged CDK5/p25 expressed in baculovirus expression system at 5 uM by lantha screen kinase binding assay.
Series [19] deals with Glycogen synthase kinase-3 beta (Homo sapiens) (UniProt P49841). As to the kind of experiment: Inhibition of full length recombinant human His-tagged GSK3beta expressed in baculovirus expression system at 5 uM by lantha screen kinase binding assay relative to control. Summed up:
as §1

The target of series [20] is Proto-oncogene tyrosine-protein kinase ROS (Homo sapiens) (UniProt P08922). Put plainly: Inhibition of recombinant human GST-tagged ROS1 expressed in baculovirus expression system at 5 uM by lantha screen kinase binding assay relative to control. The method, boiled down:
as §1

The target in series [21] is Serine/threonine-protein kinase D2 (Homo sapiens) (UniProt Q9BZL6). Put plainly: Inhibition of full length recombinant human GST-tagged PRKD2 expressed in baculovirus expression system at 5 uM by lantha screen kinase binding assay relative to control.
For series [22], the target named is Myosin light chain kinase 2, skeletal/cardiac muscle (Homo sapiens, UniProt Q9H1R3). Put plainly: Inhibition of full length recombinant human N-terminal GST-tagged MLCK expressed in baculovirus expression system at 5 uM by lantha screen kinase binding assay relative to control. Summed up: as §1
The target in series [23] is Serine/threonine-protein kinase 26 (Homo sapiens) (UniProt Q9P289). Put plainly: Inhibition of full length recombinant human GST-tagged MST4 expressed in baculovirus expression system at 5 uM by lantha screen kinase binding assay relative to control.
The target of series [24] is Casein kinase I isoform delta (Homo sapiens) (UniProt P48730). As to the kind of experiment: Inhibition of full length recombinant human GST-tagged CSNK1D expressed in baculovirus expression system at 5 uM by lantha screen kinase binding assay relative to control.
For series [25], the target named is Tyrosine-protein kinase ABL1 (Homo sapiens) (UniProt P00519). As to the kind of experiment: Inhibition of recombinant human His-tagged ABL1 expressed in baculovirus expression system at 5 uM by lantha screen kinase binding assay relative to control. Summed up: as §1
In series [26] the target is Serine/threonine-protein kinase pim-2 (Homo sapiens) (UniProt Q9P1W9). Put plainly: Inhibition of full length recombinant human GST-tagged PIM2 expressed in baculovirus expression system at 5 uM by lantha screen kinase binding assay relative to control.
For series [27], the target named is cAMP-dependent protein kinase catalytic subunit alpha (Homo sapiens) (UniProt P17612). Put plainly: Inhibition of recombinant human His-tagged PRKACA expressed in Escherichia coli at 5 uM by lantha screen kinase binding assay relative to control. Summed up: as §1
Series [28] addresses Casein kinase I isoform gamma-3 (Homo sapiens) (UniProt Q9Y6M4). As to the kind of experiment: Inhibition of full length recombinant human GST-tagged CSNK1G3 expressed in baculovirus expression system at 5 uM by lantha screen kinase binding assay relative to control.
The target of series [29] is Calcium/calmodulin-dependent protein kinase type II subunit alpha (Homo sapiens) (UniProt Q9UQM7). Put plainly: Inhibition of full length recombinant human His-tagged CAMK2A expressed in baculovirus expression system at 5 uM by lantha screen kinase binding assay relative to control.
Series [30] addresses Serine/threonine-protein kinase pim-1 (Homo sapiens, UniProt P11309). Put plainly: Inhibition of PIM1 (unknown origin) at 5 uM relative to control.
In series [31] the target is Serine/threonine-protein kinase 17A (Homo sapiens) (UniProt Q9UEE5). Put plainly: Inhibition of STK17A (unknown origin) at 5 uM relative to control.

Chain of Serine/threonine-protein kinase pim-2 (Homo sapiens) (Q9P1W9 whole entry, looked up): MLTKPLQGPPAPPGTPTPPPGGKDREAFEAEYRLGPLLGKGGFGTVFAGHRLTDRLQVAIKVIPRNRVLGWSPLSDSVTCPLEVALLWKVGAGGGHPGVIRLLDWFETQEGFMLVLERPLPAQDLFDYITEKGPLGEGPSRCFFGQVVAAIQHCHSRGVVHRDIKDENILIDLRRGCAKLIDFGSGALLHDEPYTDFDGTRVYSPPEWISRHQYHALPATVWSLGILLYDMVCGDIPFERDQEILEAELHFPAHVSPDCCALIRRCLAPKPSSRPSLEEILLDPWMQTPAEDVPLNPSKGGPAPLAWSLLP
Chain of Tyrosine-protein kinase ABL1 (Homo sapiens) (P00519 whole entry): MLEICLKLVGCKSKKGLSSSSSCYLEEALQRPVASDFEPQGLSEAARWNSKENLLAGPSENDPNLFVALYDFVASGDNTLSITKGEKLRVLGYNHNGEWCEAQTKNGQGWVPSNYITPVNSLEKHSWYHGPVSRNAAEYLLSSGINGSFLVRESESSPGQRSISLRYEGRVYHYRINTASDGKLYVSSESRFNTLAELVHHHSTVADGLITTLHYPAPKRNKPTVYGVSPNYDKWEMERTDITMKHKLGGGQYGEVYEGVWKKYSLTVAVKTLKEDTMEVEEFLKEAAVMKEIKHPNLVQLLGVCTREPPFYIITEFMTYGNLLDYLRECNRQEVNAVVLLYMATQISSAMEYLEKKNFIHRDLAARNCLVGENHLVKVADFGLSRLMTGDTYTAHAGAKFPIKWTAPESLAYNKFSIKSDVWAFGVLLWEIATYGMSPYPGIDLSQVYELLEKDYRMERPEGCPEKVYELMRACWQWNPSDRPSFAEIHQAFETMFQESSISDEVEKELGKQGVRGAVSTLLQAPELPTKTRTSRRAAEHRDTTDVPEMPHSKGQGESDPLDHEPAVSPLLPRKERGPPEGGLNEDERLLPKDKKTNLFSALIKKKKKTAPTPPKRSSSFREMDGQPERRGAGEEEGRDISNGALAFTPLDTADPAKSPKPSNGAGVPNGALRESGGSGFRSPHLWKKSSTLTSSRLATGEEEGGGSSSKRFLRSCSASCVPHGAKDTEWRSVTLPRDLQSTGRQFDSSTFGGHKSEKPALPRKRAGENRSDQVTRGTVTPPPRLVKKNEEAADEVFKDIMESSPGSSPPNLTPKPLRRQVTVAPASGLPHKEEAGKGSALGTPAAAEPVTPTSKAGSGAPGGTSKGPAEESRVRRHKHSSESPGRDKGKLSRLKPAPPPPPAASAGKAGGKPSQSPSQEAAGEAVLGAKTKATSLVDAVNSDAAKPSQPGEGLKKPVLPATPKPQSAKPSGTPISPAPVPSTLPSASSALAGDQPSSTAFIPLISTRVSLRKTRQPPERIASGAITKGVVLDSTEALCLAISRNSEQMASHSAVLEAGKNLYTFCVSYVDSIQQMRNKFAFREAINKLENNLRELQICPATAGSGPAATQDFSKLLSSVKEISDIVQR
Chain of Casein kinase I isoform delta (Homo sapiens) (P48730 whole entry, looked up, canonical isoform): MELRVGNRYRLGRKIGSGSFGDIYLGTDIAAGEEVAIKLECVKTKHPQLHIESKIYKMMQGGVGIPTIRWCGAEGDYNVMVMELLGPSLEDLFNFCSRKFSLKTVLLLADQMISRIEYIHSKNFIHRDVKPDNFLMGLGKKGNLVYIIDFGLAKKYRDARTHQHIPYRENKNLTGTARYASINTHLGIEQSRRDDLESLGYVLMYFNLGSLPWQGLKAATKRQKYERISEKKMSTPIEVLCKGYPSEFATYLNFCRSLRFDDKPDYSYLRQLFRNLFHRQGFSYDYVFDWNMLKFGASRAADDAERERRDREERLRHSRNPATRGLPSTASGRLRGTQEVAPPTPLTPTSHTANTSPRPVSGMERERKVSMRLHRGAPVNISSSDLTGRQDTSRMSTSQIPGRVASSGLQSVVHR
Chain of BDNF/NT-3 growth factors receptor (Homo sapiens) (Q16620 32-822 limits assumed): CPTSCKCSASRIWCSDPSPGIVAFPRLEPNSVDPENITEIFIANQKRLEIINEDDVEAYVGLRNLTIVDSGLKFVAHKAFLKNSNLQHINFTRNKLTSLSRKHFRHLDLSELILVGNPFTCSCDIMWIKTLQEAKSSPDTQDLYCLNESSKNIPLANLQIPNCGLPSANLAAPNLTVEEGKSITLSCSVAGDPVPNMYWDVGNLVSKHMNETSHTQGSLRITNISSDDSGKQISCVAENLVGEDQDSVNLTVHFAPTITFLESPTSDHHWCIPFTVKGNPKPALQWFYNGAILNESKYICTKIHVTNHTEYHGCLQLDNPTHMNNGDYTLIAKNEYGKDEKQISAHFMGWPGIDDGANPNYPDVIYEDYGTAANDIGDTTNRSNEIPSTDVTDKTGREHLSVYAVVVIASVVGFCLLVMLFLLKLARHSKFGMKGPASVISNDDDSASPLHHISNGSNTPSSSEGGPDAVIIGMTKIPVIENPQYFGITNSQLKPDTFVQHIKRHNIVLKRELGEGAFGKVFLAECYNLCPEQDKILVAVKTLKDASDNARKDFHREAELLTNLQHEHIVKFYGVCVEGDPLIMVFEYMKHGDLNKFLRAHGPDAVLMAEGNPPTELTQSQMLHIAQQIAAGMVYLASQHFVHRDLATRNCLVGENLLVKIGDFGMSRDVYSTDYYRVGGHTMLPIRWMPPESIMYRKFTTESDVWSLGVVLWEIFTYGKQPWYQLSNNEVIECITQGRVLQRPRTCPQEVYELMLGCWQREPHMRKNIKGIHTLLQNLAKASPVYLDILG
Chain of Receptor-interacting serine/threonine-protein kinase 2 (Homo sapiens) (O43353 whole entry): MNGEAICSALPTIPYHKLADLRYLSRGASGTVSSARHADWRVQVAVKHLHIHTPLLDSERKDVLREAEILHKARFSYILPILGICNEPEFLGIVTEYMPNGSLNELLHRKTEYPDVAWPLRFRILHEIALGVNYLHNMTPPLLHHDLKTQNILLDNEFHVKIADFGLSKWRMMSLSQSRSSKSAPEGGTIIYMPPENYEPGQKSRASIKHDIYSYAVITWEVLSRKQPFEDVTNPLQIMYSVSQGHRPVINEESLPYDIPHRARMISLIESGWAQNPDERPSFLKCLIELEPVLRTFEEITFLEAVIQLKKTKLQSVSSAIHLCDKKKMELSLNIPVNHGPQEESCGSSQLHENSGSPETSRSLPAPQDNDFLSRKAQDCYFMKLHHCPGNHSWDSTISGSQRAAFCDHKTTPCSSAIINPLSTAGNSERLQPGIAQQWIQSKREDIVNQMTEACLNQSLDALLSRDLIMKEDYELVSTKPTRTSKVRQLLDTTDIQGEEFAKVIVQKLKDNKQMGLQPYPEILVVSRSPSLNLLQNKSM
Chain of Myosin light chain kinase 2, skeletal/cardiac muscle (Q9H1R3 whole entry): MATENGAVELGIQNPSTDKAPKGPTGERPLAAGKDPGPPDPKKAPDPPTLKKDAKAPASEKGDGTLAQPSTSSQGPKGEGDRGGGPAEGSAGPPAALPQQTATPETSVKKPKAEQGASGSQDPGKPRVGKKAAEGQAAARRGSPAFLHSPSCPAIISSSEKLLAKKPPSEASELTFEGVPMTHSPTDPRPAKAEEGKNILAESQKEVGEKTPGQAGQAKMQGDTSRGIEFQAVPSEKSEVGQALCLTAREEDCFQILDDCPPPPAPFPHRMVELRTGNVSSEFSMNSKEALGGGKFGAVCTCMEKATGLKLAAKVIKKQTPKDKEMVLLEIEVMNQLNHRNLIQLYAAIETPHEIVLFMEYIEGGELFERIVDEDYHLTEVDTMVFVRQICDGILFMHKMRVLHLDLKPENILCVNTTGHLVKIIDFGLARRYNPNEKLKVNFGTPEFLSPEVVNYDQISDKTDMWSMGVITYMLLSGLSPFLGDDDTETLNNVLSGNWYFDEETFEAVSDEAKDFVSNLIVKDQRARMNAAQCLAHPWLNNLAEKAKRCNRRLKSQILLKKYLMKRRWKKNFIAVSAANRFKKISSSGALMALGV
Chain of Calcium/calmodulin-dependent protein kinase type II subunit alpha (Homo sapiens) (Q9UQM7 whole entry): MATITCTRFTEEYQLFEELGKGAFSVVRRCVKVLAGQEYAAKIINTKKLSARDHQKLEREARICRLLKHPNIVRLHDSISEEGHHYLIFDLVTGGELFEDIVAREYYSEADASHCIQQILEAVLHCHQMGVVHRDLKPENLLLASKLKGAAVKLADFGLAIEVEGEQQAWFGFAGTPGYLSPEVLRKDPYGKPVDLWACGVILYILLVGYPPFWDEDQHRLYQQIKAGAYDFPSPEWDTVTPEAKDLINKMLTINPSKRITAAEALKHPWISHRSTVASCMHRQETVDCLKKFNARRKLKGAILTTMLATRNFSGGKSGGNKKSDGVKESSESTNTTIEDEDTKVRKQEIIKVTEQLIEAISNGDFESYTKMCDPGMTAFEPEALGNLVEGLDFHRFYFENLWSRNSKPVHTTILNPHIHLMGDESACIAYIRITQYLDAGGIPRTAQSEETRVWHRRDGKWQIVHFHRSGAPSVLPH
Chain of Dual specificity tyrosine-phosphorylation-regulated kinase 4 (Homo sapiens) (Q9NR20 whole entry): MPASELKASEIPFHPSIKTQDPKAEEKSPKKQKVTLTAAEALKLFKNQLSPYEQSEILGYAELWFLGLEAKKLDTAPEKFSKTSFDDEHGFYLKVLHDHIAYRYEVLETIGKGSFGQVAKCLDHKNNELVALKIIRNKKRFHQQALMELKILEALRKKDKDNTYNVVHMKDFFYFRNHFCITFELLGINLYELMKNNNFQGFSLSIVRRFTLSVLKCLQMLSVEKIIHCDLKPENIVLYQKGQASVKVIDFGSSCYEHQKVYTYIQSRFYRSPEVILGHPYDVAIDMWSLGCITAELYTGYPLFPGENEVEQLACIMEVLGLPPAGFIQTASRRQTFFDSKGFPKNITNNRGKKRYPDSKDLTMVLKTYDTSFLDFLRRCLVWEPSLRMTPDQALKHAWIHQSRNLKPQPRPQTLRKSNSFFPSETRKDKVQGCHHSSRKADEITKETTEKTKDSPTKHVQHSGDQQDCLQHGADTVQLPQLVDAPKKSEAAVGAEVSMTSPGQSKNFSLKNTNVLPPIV

Regarding `O=C1NC(=S)S/C1=C\c1ccc2ncccc2c1`, the inhibition was determined as 2% in [1]; 11% in [2]; 1% in [3]; 43% in series [4]; 39% in series [5]; 80% in series [6]. The inhibition was determined as 48% in series [7]; 14% in series [8]; 31% in [9]; 83% in series [11]; 7% in series [12]; 3% in series [13]. Further, in series [10], inhibition was half-maximal at 12.8 nM (IC50). In addition, in series [14], the inhibition result was “inactive”.
Take `O=C1OCC/C1=C\c1ccc2ncsc2c1`: in series [15], the Activity entry is listed as “Non-toxic”.
Regarding `O=C1NC(=S)S/C1=C\c1ccc2ncsc2c1`, the inhibition in series [16] was determined as 44%; in series [19] it was 8%; in series [22], 12%; in series [25], 6%. The inhibition result in [17], in series [18], in [20], in series [21], in series [23] and in series [24] was “inactive” each time. Further, the inhibition entry in series [26], in [27], in [28] and in [29] was “inactive” throughout.
Consider `CC1C/C(=C\c2ccc3c(c2)CCO3)C(=O)O1` (stereo unspecified), for which the inhibition in series [30] was 19%; in series [31], 28%.
